This note sets out measurements from ChEMBL document CHEMBL1250490, “Synthesis, characterization, antiamoebic activity and cytotoxicity of novel series of pyrazoline derivatives bearing quinoline tail” (Eur J Med Chem, 2010).

One may read the IC50 as the concentration that gives 50% inhibition.

The subject of the assay is MCF7. As to the kind of experiment: Cytotoxicity against human MCF7 cells after 48 hrs by MTT assay. It is filed as cell-based. The settings on record: MCF7, 48 h. The method, boiled down: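 MCF-7 cells were kept as monolayers in DMEM with 10% fetal calf serum and penicillin. They were plated at 1.2×10⁴ cells/well and grown 48 h before dosing. Compounds were dissolved as 20% DMSO stocks and diluted in complete medium. After 48 h exposure, MTT was added for 4 h at 37 °C and dissolved in DMSO. Absorbance was read at 570 nm (reference 655 nm); viability is relative to untreated cells. Triplicate, repeated thrice.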
Background: Tetrazolium dyes change colour on reduction, which living cells bring about.

Bounds are passed on as bounds.

In the case of `Cc1ncc([N+](=O)[O-])n1CCO` [METRONIDAZOLE], the half-maximal inhibitory concentration (IC50) was greater than 100 µM.
